Results taken from ChEMBL document CHEMBL2163266, “3,3'-Disubstituted bipolar biphenyls as inhibitors of nuclear receptor coactivator binding” (Bioorg Med Chem Lett, 2012).
Calls of active or inactive are those of the source. The calls are words filed in the database; no cut-off is given here.

What was measured:
[1] = biological target: T1, Estrogen receptor (Homo sapiens) (UniProt P03372); experiment: Antagonist activity at ERalpha co-activator binding domain expressed in human HepG2 cells assessed as inhibition of E2-induced […] LXXLL2 binding measured as decrease in […] activity after 40 hrs by luciferase reporter gene assay; assay type: cell-based; design: concentration or dose not given beside the values
T1 sequence (whole entry): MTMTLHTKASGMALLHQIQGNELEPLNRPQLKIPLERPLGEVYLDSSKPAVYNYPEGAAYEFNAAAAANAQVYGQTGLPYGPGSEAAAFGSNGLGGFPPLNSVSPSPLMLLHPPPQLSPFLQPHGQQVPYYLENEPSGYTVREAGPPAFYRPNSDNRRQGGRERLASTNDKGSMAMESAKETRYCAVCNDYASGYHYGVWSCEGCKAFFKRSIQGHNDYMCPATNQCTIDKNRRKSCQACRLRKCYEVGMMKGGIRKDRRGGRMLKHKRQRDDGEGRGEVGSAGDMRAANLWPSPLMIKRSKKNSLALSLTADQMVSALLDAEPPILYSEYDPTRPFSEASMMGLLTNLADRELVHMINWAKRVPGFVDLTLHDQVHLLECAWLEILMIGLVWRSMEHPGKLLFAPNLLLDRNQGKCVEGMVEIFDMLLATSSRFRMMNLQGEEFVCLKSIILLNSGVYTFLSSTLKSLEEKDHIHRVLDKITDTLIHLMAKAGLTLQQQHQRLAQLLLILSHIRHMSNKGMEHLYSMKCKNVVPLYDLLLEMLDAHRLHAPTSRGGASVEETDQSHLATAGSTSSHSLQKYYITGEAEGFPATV
Procedure, shortened: (§1)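 HepG2 cells co-transfected with VP16-ERα, pM-GRIP1-LXXLL2, the 5xGal4-Luc3 reporter and a pCMV-β-gal normalization control. Serial twofold dilutions given with or without 1 nM estradiol, 40 h, then reporter read. Scored as >50% increase or decrease in reporter activity within concentration bands (<20, 20–50, >50 µM); <20% change scored 0.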

[2] = biological target: T1, Estrogen receptor (Homo sapiens); experiment: Agonist activity at ERalpha co-activator binding domain expressed in human HepG2 cells assessed as […] LXXLL2 binding measured as […] activity at <20 uM; assay type: cell-based; procedure, shortened: as §1
CV-1 = experiment: Cytotoxicity against african green monkey CV1 cells at >50 uM; assay type: cell-based; conditions: chlorocebus aethiops
[3] = biological target: T1, Estrogen receptor (Homo sapiens); experiment: Agonist activity at ERalpha in human MCF7 cells assessed as increase in PS2 expression at 20 uM incubated for 2 hrs measured after 14 hrs by qPCR analysis relative to E2; assay type: functional, cell-based
Procedure, shortened: (§2)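 MCF-7 (ER+) cells pretreated 2 h with 20 µM compound, then exposed to vehicle or estradiol for 14 h before target gene expression was measured.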

[4] = biological target: T1, Estrogen receptor (Homo sapiens); experiment: Binding affinity to ERalpha co-activator binding domain by TR-FRET assay
MCF7 [5] = experiment: Effect on E2-induced IDH3A expression in human MCF7 cells at 20 uM incubated for 2 hrs measured after 14 hrs by qPCR analysis; assay type: functional, cell-based; procedure, shortened: as §2
[6] = biological target: T1, Estrogen receptor (Homo sapiens); experiment: Antagonist activity at ERalpha in human MCF7 cells assessed as reduction in E2-induced PR expression at 20 uM incubated for 2 hrs prior to E2-induction measured after 14 hrs by qPCR analysis; assay type: functional, cell-based; design: scale not given: the % may be the effect or the level left; procedure, shortened: as §2
[7] = biological target: T1, Estrogen receptor (Homo sapiens); experiment: Agonist activity at ERalpha in human MCF7 cells assessed as increase in PR expression at 20 uM incubated for 2 hrs measured after 14 hrs by qPCR analysis relative to E2; assay type: functional, cell-based; procedure, shortened: as §2
[8] = biological target: T1, Estrogen receptor (Homo sapiens); experiment: Antagonist activity at ERalpha in human MCF7 cells assessed as reduction in E2-induced PS2 expression at 20 uM incubated for 2 hrs prior to E2-induction measured after 14 hrs by qPCR analysis; assay type: functional, cell-based; design: scale not given: the % may be the effect or the level left; procedure, shortened: as §2
MCF7 [9] = experiment: Effect on IDH3A expression in human MCF7 cells at 20 uM incubated for 2 hrs measured after 14 hrs by qPCR analysis relative to E2; assay type: functional, cell-based; procedure, shortened: as §2
[10] = biological target: T1, Estrogen receptor (Homo sapiens); experiment: Antagonist activity at ERalpha co-activator binding domain in human Hec1 cells assessed as inhibition of co-activator binding by reporter gene assay; assay type: cell-based
[11] = biological target: T1, Estrogen receptor (Homo sapiens); experiment: Agonist activity at ERalpha in human MCF7 cells assessed as increase in SDF1 expression at 20 uM incubated for 2 hrs measured after 14 hrs by qPCR analysis relative to E2; assay type: functional, cell-based; procedure, shortened: as §2
[12] = biological target: T1, Estrogen receptor (Homo sapiens); experiment: Antagonist activity at ERalpha in human MCF7 cells assessed as reduction in E2-induced SDF1 expression at 20 uM incubated for 2 hrs prior to E2-induction measured after 14 hrs by qPCR analysis; assay type: functional, cell-based; design: scale not given: the % may be the effect or the level left; procedure, shortened: as §2
[13] = biological target: T1, Estrogen receptor (Homo sapiens); experiment: Antagonist activity at ERalpha co-activator binding domain expressed in human HepG2 cells assessed as inhibition of E2-induced […] LXXLL2 binding measured as decrease in […] activity at 20 to 50 uM after 40 hrs by luciferase reporter gene assay; assay type: cell-based; procedure, shortened: as §1
HepG2 = experiment: Cytotoxicity against human HepG2 cells expressing ERalpha co-activator binding domain at >50 uM; assay type: cell-based
[14] = biological target: T1, Estrogen receptor (Homo sapiens); experiment: Activity at ERalpha in human MCF7 cells assessed as increase in E2-induced PS2 expression at 20 uM incubated for 2 hrs prior to E2-induction measured after 14 hrs by qPCR analysis; assay type: cell-based; procedure, shortened: as §2
[15] = biological target: T1, Estrogen receptor (Homo sapiens); experiment: Activity at ERalpha in human MCF7 cells assessed as increase in E2-induced PR expression at 20 uM incubated for 2 hrs prior to E2-induction measured after 14 hrs by qPCR analysis; assay type: cell-based; procedure, shortened: as §2

| Compound | Activity [1] [%] | Activity [3] | Activity [4] | Activity [7] | inhibition [10] | Activity [11] | Activity [12] [%] | Activity (CV-1) | Activity (MCF7 [5]) | Activity (MCF7 [9]) | further results |
| --- | --- | --- | --- | --- | --- | --- | --- | --- | --- | --- | --- |
| CCOC(=O)COc1ccc(-c2ccc(OCCN(C)C)c(Cc3ccccc3)c2)cc1Cc1ccccc1 | – | – | – | – | – | – | – | Toxic | – | – | – |
| CCOC(=O)COc1ccc(-c2ccc(O)c(C(C)(C)C)c2)cc1C(C)(C)C | < 20 | – | – | – | – | – | – | – | – | – | Activity [2]: > 50% |
| CC(C)c1cc(-c2ccc(OCC(=O)O)c(C(C)C)c2)ccc1OCCN(C)C | < 20 | inactive | Active | inactive | Active | inactive | > 20 | – | inactive | inactive | Activity [6]: > 20%; Activity [8]: inactive |
| CCOC(=O)COc1ccc(-c2ccc(O)c(C(C)CC)c2)cc1C(C)CC (stereo unspecified) | – | – | – | – | – | – | – | Toxic | – | – | inhibition [13]: > 50% |
| CN(C)CCOc1ccc(-c2ccc(OCC(=O)O)c(Cc3ccccc3)c2)cc1Cc1ccccc1 | – | inactive | Active | inactive | Active | inactive | > 20 | – | inactive | inactive | inhibition [13]: > 50%; Activity [6]: > 20%; Activity [8]: inactive |
| CCOC(=O)COc1ccc(-c2ccc(OCCN(C)C)c(C(C)CC)c2)cc1C(C)CC (stereo unspecified) | – | – | – | – | – | – | – | Toxic | – | – | Activity [2]: > 50%; Activity (HepG2): Toxic |
| CCOC(=O)COc1ccc(-c2ccc(O)c(C(C)C)c2)cc1C(C)C | – | – | – | – | – | – | – | Toxic | – | – | inhibition [13]: > 50% |
| CN(C)CCOc1ccc(-c2ccc(OCC(=O)O)cc2)cc1 | < 20 | > 20% | Active | > 20% | Active | > 20% | > 20 | – | inactive | inactive | Activity [6]: > 20%; Activity [8]: inactive |
| CCOC(=O)COc1ccc(-c2ccc(OCCN(C)C)cc2)cc1 | < 20 | – | – | – | – | – | – | – | – | – | Activity [2]: > 50% |

Further lines, with some results ahead:

| Activity [1] [%] | Activity [3] | Activity [4] | Activity [7] | inhibition [10] | Activity [11] | Activity [12] [%] | Compound | Activity (CV-1) | Activity (MCF7 [5]) | Activity (MCF7 [9]) | further results |
| --- | --- | --- | --- | --- | --- | --- | --- | --- | --- | --- | --- |
| < 20 | – | – | – | – | – | – | CCOC(=O)COc1ccc(-c2ccc(O)cc2)cc1 | – | – | – | Activity [2]: > 50% |
| – | inactive | Active | inactive | Active | inactive | > 20 | CCC(C)c1cc(-c2ccc(OCC(=O)O)c(C(C)CC)c2)ccc1OCCN(C)C (stereo unspecified) | – | inactive | inactive | Activity [6]: > 20%; Activity [8]: > 20% |
| < 20 | – | – | – | – | – | – | CCOC(=O)COc1ccc(-c2ccc(OCCN(C)C)c(C(C)(C)C)c2)cc1C(C)(C)C | Toxic | – | – | – |
| < 20 | – | – | – | – | – | – | CCOC(=O)COc1ccc(-c2ccc(OCCN(C)C)c(C(C)C)c2)cc1C(C)C | – | – | – | – |
| – | > 20% | Active | > 20% | Active | > 20% | > 20 | CN(C)CCOc1ccc(-c2ccc(OCC(=O)O)c(C(C)(C)C)c2)cc1C(C)(C)C | – | inactive | inactive | Activity [14]: > 20%; Activity [15]: > 20% |
| < 20 | – | – | – | – | – | – | CCOC(=O)COc1ccc(-c2ccc(O)c(Cc3ccccc3)c2)cc1Cc1ccccc1 | – | – | – | – |
